Published values of several laboratories.
Compare with care: the assays were run in different laboratories.
Target: Serine/threonine-protein kinase PLK4 (PLK4, Homo sapiens, UniProt O00444)
Sequence (O00444 1-970, as in one of the studies): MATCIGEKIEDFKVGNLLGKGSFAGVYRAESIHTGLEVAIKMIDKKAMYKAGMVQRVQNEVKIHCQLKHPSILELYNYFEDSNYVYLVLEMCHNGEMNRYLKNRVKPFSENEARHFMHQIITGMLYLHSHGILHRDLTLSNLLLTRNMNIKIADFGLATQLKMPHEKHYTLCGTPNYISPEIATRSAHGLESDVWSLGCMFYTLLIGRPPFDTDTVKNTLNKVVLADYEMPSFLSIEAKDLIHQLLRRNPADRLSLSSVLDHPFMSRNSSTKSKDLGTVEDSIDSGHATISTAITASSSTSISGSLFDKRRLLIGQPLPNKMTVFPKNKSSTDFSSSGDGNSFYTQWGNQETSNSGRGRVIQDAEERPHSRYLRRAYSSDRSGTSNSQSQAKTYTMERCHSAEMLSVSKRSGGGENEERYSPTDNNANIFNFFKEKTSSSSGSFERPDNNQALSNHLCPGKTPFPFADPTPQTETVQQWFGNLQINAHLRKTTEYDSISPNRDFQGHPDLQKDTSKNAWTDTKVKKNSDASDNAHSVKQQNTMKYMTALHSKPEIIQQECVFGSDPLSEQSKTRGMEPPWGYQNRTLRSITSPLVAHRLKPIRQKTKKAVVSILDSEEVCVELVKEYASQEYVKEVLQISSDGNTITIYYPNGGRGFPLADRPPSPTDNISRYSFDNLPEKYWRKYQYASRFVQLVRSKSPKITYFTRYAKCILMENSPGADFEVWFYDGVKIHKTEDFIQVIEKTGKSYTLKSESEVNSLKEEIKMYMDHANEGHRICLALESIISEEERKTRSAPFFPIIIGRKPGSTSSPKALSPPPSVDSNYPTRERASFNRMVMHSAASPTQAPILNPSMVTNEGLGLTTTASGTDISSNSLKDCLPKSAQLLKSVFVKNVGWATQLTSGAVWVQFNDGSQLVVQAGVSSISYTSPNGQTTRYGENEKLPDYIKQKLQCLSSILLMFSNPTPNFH

Structure (SMILES) | observed | technique | tested at | remaining binding [%]
Cc1c[nH]c2nccc(Oc3c(F)cc(Nc4cc(Cl)nc(N)n4)cc3F)c12 | cell-free assay | competition with immobilised ligand | 0.1 µM | 82
C[C@@H]1CN(c2ccc3ncc(-c4ccc5[nH]nc(C6CC6)c5c4)n3n2)C[C@H](C)O1 | binding | competition with immobilised ligand | 50 nM | 88
CC(C)(C)c1ccc(-c2nc(CBr)nn2-c2cccc(O)c2)cc1 | cell-free assay | competition with immobilised ligand | 10 µM | 88
CCC(=O)N[C@H]1CC[C@@H](C(=O)N(C)c2ccc(-c3nc4ccccc4o3)cc2)C1 | cell-free assay | competition with immobilised ligand | 1 µM | 78
CNC(=O)[C@@H]1CC[C@@H](n2c(-c3ccc4cnccc4c3)nc3ccc(C(=O)NCc4cccc(C(N)=O)c4)cc32)C1 | binding | competition with immobilised ligand | 1 µM | 100
CCCCN(CCCC)C(=O)CN1C[C@H](c2cc(OC)c3c(c2)OCO3)[C@@H](C(=O)O)[C@@H]1CC(C)(C)CCC | cell-free assay | competition with immobilised ligand | 1 µM | 100
C[C@@H](c1ccc(-n2cnc3c(N)ncnc32)cc1)N1CCc2nn(C)c(Cc3ccccc3)c2C1=O | binding | competition with immobilised ligand | 0.1 µM | 72
COc1cnc(Nc2cccc(S(N)(=O)=O)c2)nc1N1CCN(c2ccccc2)C(=O)C1 | binding | competition with immobilised ligand | 1 µM | 96
CN1CCN(c2cnc3c(C4CCN(C(=O)c5ccc(OC(F)(F)F)cc5N)CC4)ncnc3c2)CC1 | cell-free assay | competition with immobilised ligand | 1 µM | 83
C[C@H]1CCN(c2nccc(-c3cnn4ncccc34)n2)C1 | binding | – | 1 µM | 99
O=C(c1ccc(Nc2ncc(Cl)c(-c3ccc(Cl)s3)n2)cc1)N1CCC(N2CCCC2)CC1 | binding | competition with immobilised ligand | 1 µM | 9.2
CN(C)c1nccc(-c2cnn3ncccc23)n1 | binding | – | 1 µM | 96
CN(C(=O)c1ccccc1)c1cc(N(C)c2ccc3c(c2)CCc2ccc(C(=O)NCCN4CCOCC4)cc2C3=O)ccc1F | cell-free assay | competition with immobilised ligand | 1 µM | 93
COc1ccnn2ncc(-c3ccnc(N(C)C)n3)c12 | binding | – | 1 µM | 69
Nc1ncc2c(n1)-c1c([nH]c3ccc(C#CC4CC4)cc13)CCCC2 | binding | competition with immobilised ligand | 1 µM | 87
c1cncc(-c2cccc(Nc3nccc(NC4CCCCC4)n3)c2)c1 | binding | competition with immobilised ligand | 10 µM | 34
c1cnn2ncc(-c3ccnc(N4CCC45COC5)n3)c2c1 | binding | – | 1 µM | 79
O=C(Nc1c[nH]nc1C(=O)NC1CCNCC1)c1cc(F)cc(F)c1 | binding | competition with immobilised ligand | 1 µM | 97
CN(c1nccc(-c2cnn3ncccc23)n1)C1CC1 | binding | – | 1 µM | 100
O=C(NCCCN1CCOCC1)c1ccc(Nc2ncc(Cl)c(-c3ccc(Cl)s3)n2)cc1 | binding | competition with immobilised ligand | 1 µM | 38
CC(=O)c1c(NS(C)(=O)=O)c2cc(-c3ccc(Cl)cc3)c(-c3ccc(Cl)cc3Cl)nc2n(C)c1=O | cell-free assay | competition with immobilised ligand | 1 µM | 100
N[C@@H]1CCN(c2nccc(-c3cnn4ncccc34)n2)C1 | binding | – | 1 µM | 100
O=C(c1ccc(Nc2ncc(Cl)c(-c3cc4ccccc4s3)n2)cc1)N1CCC(N2CCCC2)CC1 | binding | competition with immobilised ligand | 1 µM | 39
F[C@@H]1CCN(c2nccc(-c3cnn4ncccc34)n2)C1 | binding | – | 1 µM | 100
CNC(=O)c1ccc(Nc2ncc(C(F)(F)F)c(NCc3nccnc3N(C)S(C)(=O)=O)n2)cc1 | cell-free assay | competition with immobilised ligand | 0.1 µM | 79
